{"data": "Measured values of several laboratories", "HSD11B1": "11-beta-hydroxysteroid dehydrogenase 1 (HSD11B1, Homo sapiens, UniProt P28845)", "SETD7": "Histone-lysine N-methyltransferase SETD7 (SETD7, Homo sapiens, UniProt Q8WTS6)", "SLC10A2": "Ileal sodium/bile acid cotransporter (SLC10A2, Homo sapiens, UniProt Q12908)", "CNR2": "Cannabinoid receptor 2 (CNR2, Homo sapiens, UniProt P34972)", "CSNK1A1": "Casein kinase I isoform alpha (CSNK1A1, Homo sapiens, UniProt P48729)", "ADRB2": "Beta-2 adrenergic receptor (ADRB2, Homo sapiens, UniProt P07550)", "note": "Each line is one published result; the experiments were not run side by side."}
{"SMILES": "CN(CCOc1ccc(CC2SC(=O)NC2=O)cc1)c1ccccn1 (centres unmarked)", "target": "HSD11B1", "test": "enzyme activity, inhibitor", "conditions": "20 µM, lysate", "inhibition [%]": "< 40"}
{"SMILES": "CCCCC(CC)CNC(=N)NC(=N)NCCCCCCNC(=N)NC(=N)NCC(CC)CCCC (centres unmarked)", "target": "SETD7", "test": "cell-free assay", "conditions": "10 µM", "inhibition [%]": -110}
{"SMILES": "O=C(O)c1ncccc1O", "target": "72 kDa type IV collagenase (MMP2, Homo sapiens, UniProt P08253)", "test": "enzyme activity, inhibitor, fluorescence", "conditions": "1 mM", "inhibition [%]": "~50"}
{"SMILES": "NS(=O)(=O)c1cc2c(cc1Cl)NCNS2(=O)=O", "target": "SLC10A2", "test": "transporter uptake, inhibitor, radiometric", "conditions": "1 mM", "inhibition [%]": 25.8}
{"SMILES": "CN1CCN(CCCOc2ccc(=O)n(-c3ccc(Cl)c(Cl)c3)n2)CC1", "target": "CNR2", "test": "ligand displacement", "conditions": "1 µM", "inhibition [%]": 27.4}
{"SMILES": "O=C1N=C(N2CCCCN2)S/C1=C\\c1ccc(F)cc1O", "target": "Galanin receptor type 2 (GALR2, Homo sapiens, UniProt O43603)", "test": "ligand displacement, radioligand", "conditions": "10 µM", "inhibition [%]": "< 10"}
{"SMILES": "Cc1cc(-c2ccc(/N=N/c3ccc4c(S(=O)(=O)O)cc(S(=O)(=O)O)c(N)c4c3O)c(C)c2)ccc1/N=N/c1ccc2c(S(=O)(=O)O)cc(S(=O)(=O)O)c(N)c2c1O", "target": "SETD7", "test": "cell-free assay", "conditions": "10 µM", "inhibition [%]": 101}
{"SMILES": "CN1CCCCC1CCN1c2ccccc2Sc2ccc([S+](C)[O-])cc21 (centres unmarked)", "target": "SLC10A2", "test": "transporter uptake, inhibitor, radiometric", "conditions": "1 mM", "inhibition [%]": 73.6}
{"SMILES": "CN1CC(Oc2cnc(C#N)cc2-c2ccn3nc(NC(=O)C4CC4)cc3c2)C1", "target": "Cyclin-dependent kinase-like 3 (CDKL3, Homo sapiens, UniProt Q8IVW4)", "test": "enzyme activity, inhibitor", "conditions": "1 µM", "inhibition [%]": 1}
{"SMILES": "CCCN(CCC)S(=O)(=O)c1ccc(C(=O)O)cc1", "target": "SLC10A2", "test": "transporter uptake, inhibitor, radiometric", "conditions": "1 mM", "inhibition [%]": 47.4}
{"SMILES": "CN(C)C1CCN(CC#Cc2nn(C3CCCC3)c3nc(NCc4ccccc4)ncc23)C1 (centres unmarked)", "target": "CSNK1A1", "test": "enzyme activity, inhibitor, FRET", "conditions": "10 µM", "inhibition [%]": 1}
{"SMILES": "CCCNc1nc2ccccc2n1Cc1ccc(Cl)cc1", "target": "D(1B) dopamine receptor (DRD5, Homo sapiens, UniProt P21918)", "test": "ligand displacement", "conditions": "10 µM", "inhibition [%]": 69.6}
{"SMILES": "COc1cc(NC(C)=O)c(Cl)cc1C(=O)Nc1nccs1", "target": "ADRB2", "test": "cell-free assay", "conditions": "10 µM", "inhibition [%]": -8.3}
{"SMILES": "O=C(Oc1cc(O)cc2c1C[C@@H](OC(=O)c1cc(O)c(O)c(O)c1)[C@@H](c1cc(O)c(O)c(O)c1)O2)c1cc(O)c(O)c(O)c1", "target": "SETD7", "test": "cell-free assay", "conditions": "10 µM", "inhibition [%]": 28}
{"SMILES": "Cc1cn([C@H]2C[C@H](N=[N+]=[N-])[C@@H](CO)O2)c(=O)[nH]c1=O", "target": "SLC10A2", "test": "transporter uptake, inhibitor, radiometric", "conditions": "1 mM", "inhibition [%]": "< 10"}
{"SMILES": "O=C(c1ccc(Cl)cc1)N(Cc1ccccc1)C1CCCCC1", "target": "ADRB2", "test": "cell-free assay", "conditions": "10 µM", "inhibition [%]": 1.6}
{"SMILES": "NS(=O)(=O)c1cc2c(cc1Cl)N=CNS2(=O)=O", "target": "SLC10A2", "test": "transporter uptake, inhibitor, radiometric", "conditions": "1 mM", "inhibition [%]": 25.3}
{"SMILES": "C=C(CC)C(=O)c1ccc(OCC(=O)O)c(Cl)c1Cl", "target": "HSD11B1", "test": "enzyme activity, inhibitor", "conditions": "20 µM, lysate", "inhibition [%]": "< 40"}
{"SMILES": "C=CC1=C(C)c2cc3[nH]c(cc4nc(cc5[nH]c(cc1n2)c(C)c5CCC(=O)O)C(CCC(=O)O)=C4C)c(C)c3C=C", "target": "SETD7", "test": "cell-free assay", "conditions": "10 µM", "inhibition [%]": 34}
{"SMILES": "CNC(=O)c1cc(Oc2ccc(NC(=O)Nc3ccc(Cl)c(C(F)(F)F)c3)cc2)ccn1", "target": "G protein-coupled receptor kinase 5 (GRK5, Homo sapiens, UniProt P34947)", "test": "enzyme activity, inhibitor", "conditions": "10 µM", "inhibition [%]": 0}
{"SMILES": "CCOC(=O)C1=C(COCCN)NC(C)=C(C(=O)OC)C1c1ccccc1Cl (centres unmarked)", "target": "SLC10A2", "test": "transporter uptake, inhibitor, radiometric", "conditions": "1 mM", "inhibition [%]": 95.5}
{"SMILES": "CC(C)c1c(C(=O)Nc2ccccc2)c(-c2ccccc2)c(-c2ccc(F)cc2)n1CC[C@@H](O)C[C@@H](O)CC(=O)O", "target": "HSD11B1", "test": "enzyme activity, inhibitor", "conditions": "20 µM, lysate", "inhibition [%]": "< 40"}
{"SMILES": "CN(C)c1ccc(C(=C2C=CC(=[N+](C)C)C=C2)c2ccc(N(C)C)cc2)cc1", "target": "SETD7", "test": "cell-free assay", "conditions": "10 µM", "inhibition [%]": 59}
{"SMILES": "NS(=O)(=O)c1cc2c(cc1Cl)NC(C(Cl)Cl)NS2(=O)=O (centres unmarked)", "target": "SLC10A2", "test": "transporter uptake, inhibitor, radiometric", "conditions": "1 mM", "inhibition [%]": 44.7}
{"SMILES": "CCN(c1cc(C#CCN2CCOCC2)cc(C(=O)NCc2c(C)cc(C)[nH]c2=O)c1C)[C@H]1CC[C@H](N(C)CCOC)CC1", "target": "SETD7", "test": "enzyme activity, inhibitor", "conditions": "1 µM", "inhibition [%]": 6}
{"SMILES": "Oc1cccc(Nc2nc(-c3ccc(F)cc3F)cs2)c1", "target": "CNR2", "test": "cell-free assay", "conditions": "10 µM", "inhibition [%]": 35.3}
{"SMILES": "O=C1C=C2CC3(O)COc4c(ccc(O)c4O)C3=C2C=C1O (centres unmarked)", "target": "SETD7", "test": "cell-free assay", "conditions": "10 µM", "inhibition [%]": 28}
{"SMILES": "C=CCSCC1Nc2cc(Cl)c(S(N)(=O)=O)cc2S(=O)(=O)N1 (centres unmarked)", "target": "SLC10A2", "test": "transporter uptake, inhibitor, radiometric", "conditions": "1 mM", "inhibition [%]": 57.9}
{"SMILES": "Cc1cc(O)c(C=O)c2c1C(=O)Oc1c(C)c(O)c3c(c1O2)C(O)OC3=O (centres unmarked)", "target": "SETD7", "test": "cell-free assay", "conditions": "10 µM", "inhibition [%]": 0}
{"SMILES": "CC(=O)N[C@H]1CSSC[C@@H](C(=O)N[C@@H](Cc2c[nH]c3ccccc23)C(N)=O)NC(=O)[C@H](Cc2ccccc2)NC(=O)[C@H](CCCNC(=N)N)NC1=O", "target": "Melanocortin receptor 5 (MC5R, Homo sapiens, UniProt P33032)", "test": "ligand displacement, radioligand", "conditions": "10 µM, 40 min", "inhibition [%]": 0}
{"SMILES": "O=C(O)CCCCCCCCCCCC[C@@H]1C=CCC1", "target": "SETD7", "test": "cell-free assay", "conditions": "10 µM", "inhibition [%]": -48}
{"SMILES": "CCN1CCN(Cc2ccc(NC(=O)c3ccc(C)c(/C=C/c4cnc5[nH]ccc5c4OC)c3)cc2C(F)(F)F)CC1", "target": "CSNK1A1", "test": "target engagement in cells, inhibitor, chemoproteomics", "system": "A-375", "conditions": "5 µM", "inhibition [%]": -58.8}
